The source of these data is ChEMBL document CHEMBL1153179, “Optimization of orally bioavailable alkyl amine renin inhibitors” (Bioorg Med Chem Lett, 2010).

As usually defined, the IC50 is the concentration at which inhibition is half-maximal. Broadly, the bioavailability is the share of a dose that reaches the circulation, judged against a reference dose that is usually intravenous. The term AUC(0-t) denotes the area under the concentration-time curve up to a stated or last time point. One may read the half-life as the time needed for the level to fall by half in the phase considered. Broadly, the clearance is the rate of elimination divided by the concentration. The term Tmax denotes the time from dosing to the highest level. As usually defined, the Cmax is the highest concentration seen after dosing.

The target of data set [1] is T1, Renin (Homo sapiens, UniProt P00797).
T1 sequence (P00797 whole entry): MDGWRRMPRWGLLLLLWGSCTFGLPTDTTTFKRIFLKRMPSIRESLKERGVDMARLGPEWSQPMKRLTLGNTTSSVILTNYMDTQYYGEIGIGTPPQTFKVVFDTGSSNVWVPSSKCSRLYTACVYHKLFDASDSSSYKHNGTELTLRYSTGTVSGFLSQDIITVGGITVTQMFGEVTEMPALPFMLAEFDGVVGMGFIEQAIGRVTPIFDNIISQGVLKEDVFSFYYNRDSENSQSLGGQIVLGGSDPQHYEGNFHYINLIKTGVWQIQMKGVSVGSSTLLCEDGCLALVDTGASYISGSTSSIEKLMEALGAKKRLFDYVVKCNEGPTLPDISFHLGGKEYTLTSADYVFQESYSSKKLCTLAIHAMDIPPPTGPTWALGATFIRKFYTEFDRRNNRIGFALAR
Put plainly: Inhibition of human recombinant renin assessed as decrease in plasma renin activity by competitive radioimmunoassay in presence of human plasma.

The nature of data set [2]: Oral bioavailability in rat at 10 mg/kg. It counts as ADME, organism-based. The settings on record: in vivo.
The target in data set [3] is T1, Renin. The data set is described as follows: Inhibition of trypsin-activated human recombinant renin.
Data set [4] in a line: Volume of distribution at steady state in rat at 10 mg/kg, po or 2 mg/kg, iv. Type of data set: ADME, organism-based. The conditions noted are these: in vivo, read-out: Vdss.
The nature of data set [5]: AUC (0 to t) in rat at 10 mg/kg, po. The conditions noted are these: plasma. Details: dose 10 mg/kg, route oral. It counts as ADME, organism-based, Plasma.
The nature of data set [6]: Half life in rat at 10 mg/kg, po. The conditions noted are these: in vivo. Further details: dose 10 mg/kg, route oral. Type of data set: ADME, organism-based.
Data set [7] can be described thus: Clearance in rat at 2 mg/kg, iv. The settings on record: in vivo. Details: dose 2 mg/kg, route intravenous. Type of data set: ADME, organism-based.
A short description of data set [8]: Tmax in rat at 10 mg/kg, po. Type of data set: ADME, organism-based. Further details: dose 10 mg/kg, route oral. The conditions noted are these: in vivo.
Data set [9] in a line: Cmax in rat at 10 mg/kg, po. Type of data set: ADME, organism-based. Details: dose 10 mg/kg, route oral. The conditions noted are these: in vivo.
Data set [10] deals with Rattus norvegicus. Put plainly: Reduction in mean blood pressure in double transgenic rat model of hypertension at 10 mg/kg, po after >20 hrs. Type of data set: functional, organism-based. Details: dose 10 mg/kg. Summed up:
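Double transgenic rats expressing human renin and human angiotensinogen (dTGR) given a single 10 mg/kg oral dose; mean arterial pressure followed over 24 h against vehicle-treated animals, with statistical significance assessed.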

The nature of data set [11]: Selectivity for human recombinant renin over beta-secretase.
Data set [12] in a line: Tmax in cynomolgus monkey at 1 mg/kg, po. It counts as ADME, organism-based, Macaca fascicularis. Details: dose 1 mg/kg, route oral. The conditions noted are these: in vivo.
The nature of data set [13]: Clearance in cynomolgus monkey at 1 mg/kg, iv. It counts as ADME, organism-based, Macaca fascicularis. Details: dose 1 mg/kg, route intravenous. The conditions noted are these: in vivo.
The nature of data set [14]: Half life in human liver microsomes. Type of data set: ADME, Microsome. A general note: Liver microsomes are a subcellular fraction often used to study metabolism.
Data set [15] is described as follows: Selectivity for human recombinant renin over cathepsin D.
Data set [16] can be described thus: Cmax in cynomolgus monkey at 1 mg/kg, po. Type of data set: ADME, organism-based, Macaca fascicularis. Details: dose 1 mg/kg, route oral. The settings on record: in vivo.
Data set [17] can be described thus: Oral bioavailability in cynomolgus monkey at 1 mg/kg. It counts as ADME, organism-based, Macaca fascicularis. The settings on record: in vivo. The method in brief: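 Cynomolgus monkeys were dosed with the fumarate salt orally at 1 mg/kg and intravenously at 1 mg/kg. Oral bioavailability (F, %) was reported alongside oral Cmax, tmax, AUC(0-t), oral t1/2, IV clearance and Vss.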

The nature of data set [18]: AUC (0 to t) in cynomolgus monkey at 1 mg/kg, po. The conditions noted are these: plasma. Further details: dose 1 mg/kg, route oral. Type of data set: ADME, organism-based, Macaca fascicularis.
A short description of data set [19]: Volume of distribution at steady state in cynomolgus monkey at 1 mg/kg, iv or 1 mg/kg, po. Type of data set: ADME, organism-based, Macaca fascicularis. The settings on record: in vivo, read-out: Vdss.
Data set [20] is described as follows: Half life in cynomolgus monkey at 1 mg/kg, po. Type of data set: ADME, organism-based, Macaca fascicularis. Further details: dose 1 mg/kg, route oral. The settings on record: in vivo.
A short description of data set [21]: Selectivity for human recombinant renin over cathepsin E.

The structures appear in SMILES notation. Active and inactive are the calls of the source.

As to `CNC[C@H](CC1CCCCC1)NC(=O)N1CCC[C@@H]([C@@](O)(CCCNC(=O)OC)c2cccc(Cl)c2)C1`, the half-maximal inhibitory concentration (IC50) worked out at 3.7 nM in data set [1] and 0.18 nM in data set [3]. In addition, in data set [2], the bioavailability came out at 0.3%. Moreover, in data set [4], the Vd is 29 L/kg. In data set [5], this compound had an AUC(0-t) of 10 ng·h/mL. The same compound showed a half-life in [6] of 1.8 h. The compound further registered a clearance in [7] of 34 mL/min/kg. In data set [8], the Tmax was 0.9 h. The same compound had a Cmax in [9] of 5 ng/mL.
Take `COC(=O)NCCO[C@@H](c1cccc(F)c1)[C@@H]1CCCN(C(=O)N[C@H](CN)CC2CCCCC2)C1`: the half-maximal inhibitory concentration (IC50) in data set [1] stood at 3.3 nM; in [3], 0.58 nM.
Take `CNC[C@H](CC1CCCCC1)NC(=O)N1CCC[C@@H]([C@@H](OCCNC(=O)OC)c2ccccc2)C1`: the IC50 was 2.9 nM in [1] and 1.17 nM in [3].
For `CCOC(=O)NCCC[C@@](O)(c1cccc(Cl)c1)[C@@H]1CCCN(C(=O)N[C@H](CNC)CC2CCCCC2)C1`, in that order: 170 nM and 14 nM.
On to `CNC[C@H](CC1CCCCC1)NC(=O)N1CCC[C@@H]([C@@H](OCCNC(=O)OC)c2cccc(F)c2)C1`, for which the half-maximal inhibitory concentration (IC50) is 1.8 nM in data set [1] and 0.59 nM in [3]. In addition, the bioavailability in data set [2] is 22.1%. In addition, the Vd in data set [4] turned out to be 61 L/kg. The same compound displayed an AUC(0-t) in [5] of 380 ng·h/mL. Further, the half-life in data set [6] was 12.7 h. Further, the clearance in data set [7] was 58 mL/min/kg. Also, the Tmax in data set [8] was 2 h. Also, in data set [9], the peak level (Cmax) was 123 ng/mL.
Consider `CNC[C@H](CC1CCCCC1)NC(=O)N1CCC[C@@H]([C@@](O)(CCCNC(C)=O)c2cccc(Cl)c2)C1`, for which, in data set [1], the IC50 was found to be 16 nM. For the same compound, in [4], the Vd turned out to be 117 L/kg. Further, the clearance in data set [7] stood at 23 mL/min/kg.
Consider `CNC[C@H](CC1CCCCC1)NC(=O)N1CCC[C@@H]([C@@](O)(CCCNC(=O)NC)c2cccc(Cl)c2)C1`, for which the IC50 in data set [1] came out at 141 nM; in data set [3] it was 46 nM.
For `CCC(=O)NCCC[C@@](O)(c1cccc(Cl)c1)[C@@H]1CCCN(C(=O)N[C@H](CNC)CC2CCCCC2)C1` the same measures were 21 nM and 1.5 nM.
Consider `CNC[C@H](CC1CCCCC1)NC(=O)N1CCC[C@@H]([C@@](O)(CCCNS(C)(=O)=O)c2cccc(Cl)c2)C1`, for which the IC50 in data set [3] was 177 nM.
As to `CNC[C@H](CC1CCCCC1)NC(=O)N1CCC[C@@H]([C@@H](OCCNC(=O)OC)c2cccc(Cl)c2F)C1`, the half-maximal inhibitory concentration (IC50) came out at 3.4 nM in data set [1] and 0.61 nM in data set [3].
Regarding `CCNC[C@H](CC1CCCCC1)NC(=O)N1CCC[C@@H]([C@@H](OCCNC(=O)OC)c2cccc(F)c2)C1`, the IC50 is 18 nM in data set [1] and 2.1 nM in [3].
For `CNC[C@H](CC1CCCCC1)NC(=O)N1CCC[C@@H]([C@@H](OCCNC(=O)OC)c2cc(F)ccc2F)C1`, in that order: 2.7 nM and 0.62 nM.
With `CNC[C@H](CC1CCCCC1)NC(=O)N1CCC[C@@H]([C@@H](OCCNC(=O)OC)c2cccc(Cl)c2)C1`, the outcome in [10] was Active. The Selectivity ratio in data set [11], in data set [15] and in data set [21] was more than 1000 each time. Further, the Tmax was found to be 1 h in [12] and 3 h in [8]. Besides, the 50% inhibitory concentration (IC50) stood at 0.82 nM in [1] and 0.48 nM in data set [3]. Further, the bioavailability in [2] came to 9.4%; in data set [17], 9.9%. Also, the clearance in [13] was 11.7 mL/min/kg; in data set [7], 36 mL/min/kg. Moreover, the half-life is more than 0.5 h in [14], 9.7 h in data set [6] and 29.2 h in [20]. Besides, the Vd was 19 L/kg in data set [4] and 9.8 L/kg in data set [19]. The highest concentration (Cmax) in [16] was 33.3 ng/mL; in data set [9], 94 ng/mL. Besides, the results for the AUC(0-t) in data set [5] and in data set [18] were 301 ng·h/mL and 130 ng·h/mL, respectively.
As to `CCOCCCO[C@@H](c1ccccc1)[C@@H]1CCCN(C(=O)N[C@H](CNC)CC2CCCCC2)C1`, in data set [5], the exposure AUC(0-t) was 832 ng·h/mL. In data set [6], this compound had a half-life of 5.9 h.
Consider `CCNC[C@H](CC1CCCCC1)NC(=O)N1CCC[C@@H]([C@@H](OCCNC(=O)OC)c2cccc(Cl)c2)C1`, for which the IC50 turned out to be 7.7 nM in [1] and 0.87 nM in data set [3].
